Results published in paper PMC7966865 (Molecular Metabolism, 2021).
Blank lines part the entries; values can stand above or below the molecule they belong to.

Key:
[1] = system: liver-specific Foxo1 knockout (LKO) mice; experiment: Pyruvate tolerance test; type: in vivo, mouse; conditions: three doses
In short: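 Liver-specific Foxo1 knockout mice (Albumin-Cre; Foxo1 flox/flox), male and female, were randomized by body weight and fed glucose. They received three oral doses of test compound at 10 ml/kg (8 am, 5 pm, 8 am), at 16 mg/kg in Optiform Select #8 or 30 mg/kg in 5% DMSO/95% PEG-400. After fasting, they were given sodium pyruvate 2 g/kg i.p. in saline. Tail glucose was read at 0–120 min. N = 7–15; tested once.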

[2] = system: endogenous FOXO1 target gene expression (G6pc, Pck1, Foxo1 mRNA) in primary hepatocytes; experiment: cAMP/Dex-induced gene expression; type: cell-based; conditions: primary mouse hepatocytes, insulin 100 nM, 6 h; for cAMP/Dex-induced G6pc mRNA expression / cAMP/Dex-induced Pck1 mRNA expression: FOXO1 inhibitors 10 μM; for effect on Foxo1 mRNA levels: cAMP + Dex, compound 10 10 μM
In short: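 Hepatocytes from 8–10-week-old male C57/BL6 mice, plated on collagen at 200,000 cells/well, recovered 4–5 h, then serum-reduced (1% FBS M199, G418) 15–16 h. Stimulation: cAMP 100 μM + dexamethasone 1 μM, with test compound (10 μM, or 10 nM–10 μM). q-RT-PCR normalized to Ppia. For IC50: 0% = unstimulated, 100% = cAMP + Dex; 3–6 wells/concentration; 4 experiments pooled; 4-parameter fit.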

[3] = system: normal C57 mice / control mice (Foxo1 flox/flox); experiment: Pyruvate tolerance test; type: in vivo, mouse
[4] = system: STZ-induced diabetic mice; experiment: Chronic study in streptozotocin; type: in vivo, mouse
In short: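 Male C57BL/6J mice received STZ 50 mg/kg i.p. in citrate buffer pH 4.5 for 5 days, until glucose reached 300–450 mg/dL, then were randomized. Human recombinant FGF21 was given s.c. at 0.45 mg/kg daily from day 1. Test compound in Solutol HS-15:saline (5:95) was given p.o. at 32 mg/kg/dose twice daily from day 4. Readings: 6-h-fasted plasma TG (colorimetric), body weight change day 10 vs day 0, and day-11 perigonadal fat weight. N = 5–6.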

Mouse PK = type: in vivo
In short: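 Male ICR mice (N = 3 per route) were dosed with test compound in Solutol HS-15:saline (5:95 v/v), i.v. at 1 mg/kg or p.o. at 10 mg/kg. Blood was sampled at 0.083–24 h (8 time points) and processed to plasma. Plasma levels were measured by LC-MS/MS and used to calculate PK parameters.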

pGK-FFluc = experiment: Non-specific activity: constitutive pGK-FFluc reporter in HEK293 cells; type: cell-based; conditions: Homo sapiens, HEK293, read-out: Non-specific activities pGK-FFluc IC50
In short: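 In the wild-type FOXO1 format, HEK293 cells in EMEM with 1% FBS were co-transfected with IRE-NanoLuc, constitutive pGK-firefly luciferase and the FOXO1-WT plasmid. Test compound was dosed right after transfection as a 10-point half-log series in duplicate, at 0.5% final DMSO. After 24 h, lysates were read by Nano-Glo Dual-Luciferase. Relative IC50 came from a four-parameter fit, with at least two experiments.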

pCMV-Rluc = experiment: Non-specific activity: constitutive pCMV-Rluc reporter in HEK293 cells; type: cell-based; conditions: Homo sapiens, HEK293, read-out: Non-specific activities pCMV-Rluc IC50
In short: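 HEK293 cells in EMEM with 1% FBS were co-transfected with IRE-firefly luciferase, constitutive CMV-Renilla luciferase and a forkhead factor or RFP control plasmid. Test compound was added immediately as a 10-point half-log series in duplicate, at 0.5% final DMSO. After 24 h, lysates were read by Dual-Glo luciferase. Relative IC50 came from a four-parameter fit, with at least two independent experiments.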

Cell viability = type: cell-based; conditions: human
In short: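 HEK293 cells were seeded overnight in EMEM with 1% FBS and then transfected for reporter assays. Test compound was added right after transfection as a 10-point half-log dilution in duplicate, at 0.5% final DMSO. After 24 h at 37 °C, medium taken off the cells was assayed for lactate dehydrogenase activity by LDH-Glo luminescence. At least two independent experiments were run.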

db/db mice = experiment: Chronic study in db/db mice; type: in vivo, mouse; conditions: for ALT / AST: 6-h-fasted plasma; for hepatic histology (H&E): after 10 days of treatment; for glucose levels during ITT: day 9, i.p. insulin 0.75U/kg, all time points; for HOMA-IR index (worsening of insulin resistance over the study) / HOMA-β: calculated from fasting glucose and insulin
In short: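 Male db/db mice (C57BL/6J background), 6–7 weeks old, were acclimated for 2 weeks and randomized by weight and glucose. They received vehicle, test compound or rosiglitazone (10 mg/kg in 0.5% methylcellulose) orally for 10 days. Body weight was recorded each morning before dosing. 6-h-fasted glucose and ELISA insulin on days 0, 5 and 10 gave HOMA-IR and HOMA-β. Fasted plasma ALT/AST were measured colorimetrically. N = 6–8.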

[5] = male, ICR, mouse, plasma, iv, 1 mg/kg
[6] = male, ICR, mouse, plasma, po, 10 mg/kg

Molecule: CCn1cc(C(=O)O)c(=O)c2c(N)c(F)c(NC3CCCCC3)cc21 [AS1842856, reference compound]
glucose levels during PTT ([1]; liver Foxo1 knockouts, 30 mg/kg/dose p.o.): reduced glucose levels
cAMP/Dex-induced G6pc mRNA expression [2]: significantly suppressed
cAMP/Dex-induced Pck1 mRNA expression [2]: significantly suppressed
glucose excursion during PTT ([3]; 4-h-fasted mice, higher dose level (30 or 100 mg/kg/dose tested) p.o.): significantly lowered glucose excursion
glucose levels during PTT ([3]; overnight-fasted C57 mice and control mice, 30 mg/kg p.o., three doses): able to reduce glucose levels

Molecule: CN1CCN(c2ccc(C(=O)Nc3cc(-c4nc5ccccc5[nH]4)n[nH]3)cc2)CC1 [Compound 10, N-[3-(1H-1,3-benzodiazol-2-yl)-1H-pyrazol-5-yl]-4-(4-methylpiperazin-1-yl)benzamide]
glucose levels during PTT ([1]; LKO mice, 16 mg/kg/dose p.o.): failed to reduce glucose levels
body weight ([4]; day 10 compared to day 0): trend toward reduced body weight
reduction in perigonadal fat pad weight ([4]; end of the study (day 11)): > 50%
CL (Mouse PK; male ICR mice, IV 1 mg/kg): 22.7 mL/kg∗min
AUCinf (Mouse PK; male ICR mice, IV 1 mg/kg, plasma): 1.86 μM∗h
AUCinf (Mouse PK; male ICR mice, PO 10 mg/kg, plasma): 4.66 μM∗h
Vd (Mouse PK; [5]): 1.71 L/kg
half-life (Mouse PK; [5]): 73.8 min
bioavailability (Mouse PK; male, ICR, mouse, plasma, oral, 10 mg/kg): 25.5%
Cmax (Mouse PK; [6]): 1620 nM
Tmax (Mouse PK; [6]): 40.2 min
IC50 (pGK-FFluc): > 10 µM
IC50 (pCMV-Rluc): > 24 µM
effect on Foxo1 mRNA levels [2]: did not affect
cAMP/Dex-induced G6pc mRNA expression [2]: significantly suppressed
cAMP/Dex-induced Pck1 mRNA expression [2]: significantly suppressed
CC50 at 24 h (Cell viability): > 24 µM
glucose lowering during PTT ([3]; normal C57 mice fasted overnight (16 h), 16 mg/kg p.o., three doses): ineffective at lowering glucose
reduced food intake (trend) (db/db mice; db/db mice, follow-up study, vs vehicle): 12%
plasma TG (db/db mice; male db/db mice, 6-h-fasted): no significant effects
plasma total cholesterol (TC) (db/db mice; male db/db mice, 6-h-fasted): no significant effects
ALT (db/db mice; male db/db mice): not affected
AST (db/db mice; male db/db mice): not affected
hepatic histology (H&E) (db/db mice; male db/db mice): no apparent effect
glucose levels during ITT (db/db mice; male db/db mice): significantly reduced glucose levels
blood glucose (db/db mice; male db/db mice, p.o. twice daily, ten days): reduced blood glucose to an extent similar to the PPARγ agonist rosiglitazone
weight loss (trend) (db/db mice; male db/db mice, ten days): 5%
insulin levels (db/db mice; male db/db mice, ten days, 6 h fast): did not significantly affect
HOMA-IR index (worsening of insulin resistance over the study) (db/db mice; male db/db mice, ten days): staunched
HOMA-β (db/db mice; male db/db mice, ten days): tended to be improved

hepatic histology (H&E) (db/db mice; male db/db mice): exacerbated hepatic steatosis
Molecule: CN(CCOc1ccc(CC2SC(=O)NC2=O)cc1)c1ccccn1 (centres unmarked) [rosiglitazone, reference compound]
plasma TG (db/db mice; male db/db mice, 6-h-fasted): reduced plasma TG
ALT (db/db mice; male db/db mice): not affected
AST (db/db mice; male db/db mice): not affected
glucose levels during ITT (db/db mice; male db/db mice): significantly reduced glucose levels
body weight (db/db mice; male db/db mice, rosiglitazone 10 mg/kg, ten days): weight gain
HOMA-IR index (worsening of insulin resistance over the study) (db/db mice; male db/db mice, ten days): staunched
HOMA-β (db/db mice; male db/db mice, ten days): tended to be improved

Molecule: insulin
effect on Foxo1 mRNA levels [2]: did not affect
cAMP/Dex-induced G6pc mRNA expression [2]: significantly suppressed
cAMP/Dex-induced Pck1 mRNA expression [2]: significantly suppressed

B1: FGF21: Human recombinant FGF21 (Sino Biological), fibroblast growth factor 21 (protein, UniProt Q9NSA1 29-209, looked up)
Fibroblast growth factor 21: HPIPDSSPLLQFGGQVRQRYLYTDDAQQTEAHLEIREDGTVGGAADQSPESLLQLKALKPGVIQILGVKTSRFLCQRPDGALYGSLHFDPEACSFRELLLEDGYNVYQSEAHGLPLHLPGNKSPHRDPAPRGPARFLPLPGLPPALPEPPGILAPQPPDVGSSDPLSMVGPSQGRSPSYAS
plasma TG ([4]; 6-h fast): significantly reduced
